According to ChEMBL document CHEMBL3588843, “Synthesis of C-5″ and C-6″-modified α-GalCer analogues as iNKT-cell agonists” (Bioorg Med Chem, 2015):
Calls of active or inactive are those of the source. The rule behind the calls is not given here.

Columns and labels:
[1] = system: Mus musculus; test: In vivo activation of iNKT cells in C57BL/6 mouse assessed as stimulation of IFNgamma production in serum at 5 ug, ip after 16 hrs by ELISA relative to alpha-GalCer; format: functional, organism-based
Procedure, shortened: (§1)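 C57BL/6 mice, 5–12 weeks old, in-house bred or purchased. Glycolipid dissolved in PBS with DMSO, given intraperitoneally at 5 μg per mouse. Mice bled 4 h (IL-4) and 16 h (IFN-γ) after injection; cytokines measured in serum. At least 2 separate experiments, 5–8 mice per group per glycolipid.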

[2] = system: Mus musculus; test: In vivo activation of iNKT cells in C57BL/6 mouse assessed as stimulation of IL4 production in serum at 5 ug, ip after 4 hrs by ELISA; format: functional, organism-based; procedure, shortened: as §1

Structure (SMILES) | Activity [1] | Activity [2]
CCCCCCCCCCCCCCCCCCCCCCCCCC(=O)N[C@@H](CO[C@H]1O[C@H](C(=O)NCc2ccsc2)[C@H](O)[C@H](O)[C@H]1O)[C@H](O)[C@H](O)CCCCCCCCCCCCCC | Active | inactive
CCCCCCCCCCCCCCCCCCCCCCCCCC(=O)N[C@@H](CO[C@H]1O[C@H](C(=O)Nc2ccccc2)[C@H](O)[C@H](O)[C@H]1O)[C@H](O)[C@H](O)CCCCCCCCCCCCCC | Active | inactive
CCCCCCCCCCCCCCCCCCCCCCCCCC(=O)N[C@@H](CO[C@H]1O[C@H](C(=O)NCc2cccc3ccccc23)[C@H](O)[C@H](O)[C@H]1O)[C@H](O)[C@H](O)CCCCCCCCCCCCCC | inactive | inactive
CCCCCCCCCCCCCCCCCCCCCCCCCC(=O)N[C@@H](CO[C@H]1O[C@H](C(=O)NCc2ccccc2)[C@H](O)[C@H](O)[C@H]1O)[C@H](O)[C@H](O)CCCCCCCCCCCCCC | inactive | inactive
CCCCCCCCCCCCCCCCCCCCCCCCCC(=O)N[C@@H](CO[C@H]1O[C@H](COC(=O)Nc2cccc3ccccc23)[C@H](O)[C@H](O)[C@H]1O)[C@H](O)[C@H](O)CCCCCCCCCCCCCC | Active | Active
CCCCCCCCCCCCCCCCCCCCCCCCCC(=O)N[C@@H](CO[C@H]1O[C@H](C(=O)NCc2ccc(Cl)c(Cl)c2)[C@H](O)[C@H](O)[C@H]1O)[C@H](O)[C@H](O)CCCCCCCCCCCCCC | inactive | inactive
CCCCCCCCCCCCCCCCCCCCCCCCCC(=O)N[C@@H](CO[C@H]1O[C@H](COC(=O)Nc2ccncc2)[C@H](O)[C@H](O)[C@H]1O)[C@H](O)[C@H](O)CCCCCCCCCCCCCC | Active | Active
CCCCCCCCCCCCCCCCCCCCCCCCCC(=O)N[C@@H](CO[C@H]1O[C@H](C(=O)Nc2ccc(Cl)c(Cl)c2)[C@H](O)[C@H](O)[C@H]1O)[C@H](O)[C@H](O)CCCCCCCCCCCCCC | inactive | inactive
CCCCCCCCCCCCCCCCCCCCCCCCCC(=O)N[C@@H](CO[C@H]1O[C@H](C(=O)NCCc2ccccc2)[C@H](O)[C@H](O)[C@H]1O)[C@H](O)[C@H](O)CCCCCCCCCCCCCC | inactive | inactive
CCCCCCCCCCCCCCCCCCCCCCCCCC(=O)N[C@@H](CO[C@H]1O[C@H](COC(=O)Nc2ccc(Cl)cc2)[C@H](O)[C@H](O)[C@H]1O)[C@H](O)[C@H](O)CCCCCCCCCCCCCC | Active | Active
